Bioassay records as filed in PubChem BioAssay.
PRMT1 inh: blocks human protein arginine methyltransferase 1; actives 1.3% (n = 370,000); recombinant PRMT1, activity-based probe fluorescence polarization; inhibition, % at 2.79 µM;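 active means inhibition above about 21% made by adding two undisclosed values, limit read from the data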
Target sequence (Q99873 whole entry, looked up): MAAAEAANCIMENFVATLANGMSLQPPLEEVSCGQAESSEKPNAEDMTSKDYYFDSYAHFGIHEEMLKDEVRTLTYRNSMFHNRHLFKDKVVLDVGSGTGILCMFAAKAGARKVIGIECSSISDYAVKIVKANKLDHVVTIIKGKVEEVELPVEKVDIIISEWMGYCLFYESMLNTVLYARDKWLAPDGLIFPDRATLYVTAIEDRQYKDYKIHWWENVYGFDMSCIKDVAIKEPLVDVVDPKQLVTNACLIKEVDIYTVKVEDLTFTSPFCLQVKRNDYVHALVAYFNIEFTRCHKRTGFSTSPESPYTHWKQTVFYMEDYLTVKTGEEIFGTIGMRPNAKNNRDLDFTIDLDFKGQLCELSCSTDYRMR
GSTO1 inh: blocks human GSTO1 in RBBP9 counter-screen; P78417; recombinant GSTO1, activity-based probe fluorescence polarization; inhibition, % at 5.96 µM; actives 1.1% (n = 300,000); AID 1974;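 active means inhibition above the campaign mean inhibition plus 3 SD, cut at about 35% in these data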;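 further: 0% = GSTO1-1 with DMSO and 100% = wells lacking GSTO1-1 enzyme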
Target sequence (P78417 whole entry, looked up): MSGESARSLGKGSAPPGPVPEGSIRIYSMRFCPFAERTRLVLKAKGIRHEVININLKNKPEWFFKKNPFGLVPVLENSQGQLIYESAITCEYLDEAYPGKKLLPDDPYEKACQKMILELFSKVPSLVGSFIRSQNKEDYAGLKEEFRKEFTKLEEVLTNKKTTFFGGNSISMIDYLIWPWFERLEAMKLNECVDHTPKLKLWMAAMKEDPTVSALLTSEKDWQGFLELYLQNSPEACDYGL
PAD4 FP inh: inhibitors of human PAD4; Q9UM07; recombinant PAD4, RCA probe fluorescence polarization; inhibition, % at 6.36 µM; actives 0.41% (n = 330,000); AID 485272;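 active means percent inhibition above a cutoff equal to the mean of all tested compounds plus 3 SD, cut at about 15% in these data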;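 further: 0% = PAD4 with RCA probe and DMSO and 100% = probe without PAD4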
TDP2 absorb: TDP2 (human) inhibition, absorbance primary screen | O95551 | recombinant TDP2, T5PNP hydrolysis, p-nitrophenol absorbance 415 nm | inhibition, % at 12.8 µM | actives 0.34% (n = 370,000) | AID 720702;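 active means inhibition above the mean of all tested compounds plus 3 SD, set per campaign, cut at about 25% in these data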;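 further: 0% = DMSO with enzyme and 100% = buffer with substrate but no TDP2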
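Material: recombinant human TDP2; quantity: TDP2 enzyme at 120 nM final; medium: Tris-HCl pH 7.5 with MgCl2; compound: single concentration, 12.8 µM nominal, with 1% DMSO; incubation: 2 h enzyme incubation at 37 °C; signal: epi absorbance; measure: percent inhibition; benchmarks: high control without enzyme, low control DMSO plus TDP2; repeats: singlicate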
Apaf1 inhib: human Apaf-1 inhibition. inhibition, % at 20 µM. O14727. AID 489030. actives 0.71% (n = 330,000). reconstituted apoptosome caspase-3 activity, DEVD-Rh110 fluorescence; active means inhibition of at least 40% at 20 µM;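 further: plate controls were DMSO wells for no effect and DEVD-CHO caspase inhibitor wells for full effect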
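Material: reconstituted apoptosome with Apaf-1, cytochrome c, caspase-9, procaspase-3, dATP. Technique: Rh110 fluorescence intensity. Buffer or medium: pH 7.5 Hepes buffer with CHAPS, BSA, DTT. Times: 30 min plus 50 min, RT.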
GSTO1 inh conf: GSTO1 (human) inhibition, confirmation | shares compounds with GSTO1 inh | recombinant GSTO1, probe fluorescence polarization | inhibition, % at 5.96 µM | actives 54% (n = 2,400) | AID 2176;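 active means inhibition above the primary screen's cutoff, its mean inhibition plus 3 SD, cut at about 35% in these data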;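 further: loss of polarization as inhibitors block binding of rhodamine sulfonate ester activity probe; 0% = GSTO1 with DMSO and 100% = wells lacking GSTO1 enzyme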
GSTO1 recomb ABPP: GSTO1 (human) inhibition by gel ABPP | recombinant GSTO1, gel ABPP SE-Rh probe fluorescence | inhibition, % at 1 µM | actives 30% (n = 130) | AID 463110 | shares compounds with GSTO1 inh;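 active means inhibition of the enzyme GSTO1 above about 75%, limit read from the data; inactive means inhibition below that limit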
An asterisk follows results filed as active; nt = no result given; + = active, no number. An excerpt weighted towards active compounds, which were near 2.6% of everything screened.

SMILES | PRMT1 inh | GSTO1 inh | PAD4 FP inh | TDP2 absorb | Apaf1 inhib | GSTO1 inh conf | others
COc1ccc(C(=O)c2c(C(F)(F)F)oc3c2C(=O)c2ccccc2C3=O)cc1OC | 0 | 77* | 34* | 11 | 85* | 65*
CCNc1nc(NCC)n2c(SCC(=O)c3ccc(C(C)C)cc3)nnc2n1 | 3 | 95* | -2 | -8 | 1 | 87*
COC(=O)c1c([N+](=O)[O-])c(OC)c(OC)c(OC)c1[N+](=O)[O-] | -8 | 39* | -7 | -2 | -7 | 54*
CCOc1cc(CNc2ccc(O)cc2)ccc1OCc1ccc(Cl)cc1Cl | nt | 87* | 30* | nt | 94* | 3
O=C1/C(=C/c2cccnc2)SC(=S)N1Nc1ccccc1 | -1 | 52* | -10 | 5 | 4 | 19
O=C(Cc1ccc2c(c1)OCCO2)c1c(O)cc(O)cc1O | 1 | 51* | -5 | 11 | -7 | 35
CCc1c(O)nc(SCC(=O)N2CCOCC2)n(-c2ccccc2)c1=O | 16 | -1 | 8 | 5 | -11 | nt
CC(NC(=O)CSC1=NCCS1)c1ccccc1 (stereo unspecified) | 3 | 1 | 0 | -9 | -7 | nt
COc1ccc(C2=CC3=C(Br)C(=O)C(C)(OC(=O)C4CCCC4)C(=O)C3=CO2)cc1 (stereo unspecified) | nt | 39* | -10 | nt | 7 | 25
O=[N+]([O-])c1cc([N+](=O)[O-])c2cc3ccccc3nc2c1 | 5 | 39* | -12 | 7 | 25 | 10
O=[N+]([O-])c1cc(Br)cc(C=Nc2ccc3c(c2)OCO3)c1O | -2 | 43* | -1 | -2 | 4 | 38*
O=c1c(=Nc2ccccc2O)c(=O)c2ccccc12 | 5 | 68* | -17 | 17 | 34 | 25
CC(C)Nc1ncnc2c1ncn2[C@H]1CN(Cc2ccc(F)cc2)C[C@@H](CO)O1 | -1 | nt | nt | -1 | nt | nt
COc1ccc(C(=O)OCCCN(C)C2CN(Cc3cn(Cc4ccc([N+](=O)[O-])cc4)nn3)S(=O)(=O)C2)cc1OC (stereo unspecified) | 4 | nt | nt | 1 | nt | nt
O=C(/C=C/c1ccc(O)c(O)c1)NC(=O)c1ccccc1O | 13 | 55* | 1 | -6 | -9 | 32
COC(=O)[C@]12CCCCC=C1N(Cc1ccccc1)C(=O)[C@H](CC(=O)NCCC(C)C)C2 | 2 | nt | nt | 1 | nt | nt
O=C(CCl)Nc1cccc(S(=O)(=O)NC2=NCCC2)c1 | -2 | 99* | -2 | -19 | -9 | 99*
CCCc1ccccc1OCCNS(=O)(=O)c1cc2c(cc1C)OCC(=O)N2 | -2 | 43* | 4 | -8 | 19 | 30
N#CC(C#SN)=C1CCCCC1 | 24* | 52* | 2 | 5 | 0 | 34
CCn1cc(S(=O)(=O)Nc2ccc(C)c(Cl)c2)cn1 | -2 | 20 | 4 | 11 | 6 | nt
O=C(CCl)N1CCN(S(=O)(=O)c2ccc3ccccc3c2)CC1 | 4 | 87* | 0 | 7 | 8 | 94* | GSTO1 recomb ABPP=88*
N#Cc1cccc(C(=O)C(=O)N2CCN(C(=O)OCc3ccccc3)CC2)c1 | -6 | nt | nt | 6 | nt | nt
CCCCN(C(=O)c1cccc(-n2cccc2)c1)c1c(N)n(Cc2ccccc2)c(=O)[nH]c1=O | -2 | 58* | -5 | 14 | 19 | 3
O=C1c2ccccc2C(=O)C12OC2c1ccc(Cl)cc1 (stereo unspecified) | nt | 45* | -18 | nt | 27 | 15
COc1cc(C(=O)Nc2ccccc2SCc2cc(=O)n3nc(C)sc3n2)cc(OC)c1OC | 3 | 2 | 4 | 3 | -5 | nt
SMILES | PRMT1 inh | GSTO1 inh | PAD4 FP inh | TDP2 absorb | Apaf1 inhib | GSTO1 inh conf | others
CCOC(=O)[C@@]12CCCC3=C1N(CCC3)C(=O)[C@H]2CC(=O)NCCCN1CCCC1=O | 2 | nt | nt | 2 | nt | nt
CCCCCCCN(C(=O)CCl)c1ccccc1C | 47* | 101* | 6 | -8 | 12 | 96* | GSTO1 recomb ABPP=68
COc1ccc(S(=O)(=O)N2N=C(c3ccc(NS(C)(=O)=O)cc3)CC2c2ccco2)cc1 (stereo unspecified) | 7 | 6 | -2 | -6 | 6 | nt
CCOC(=O)c1cccc(C(=O)Nc2nc3ccc(OC)cc3s2)n1 | -5 | 53* | -7 | -12 | 17 | 5
CCOc1ccc(N2C(=O)CC(N3CCOCC3)C2=O)cc1 (stereo unspecified) | 10 | 3 | -7 | -17 | -17 | nt
Cc1ccccc1-c1cc2nc(C)c(Cl)c(=O)n2[nH]1 | -2 | -6 | -6 | -14 | -20 | nt
COC(=O)c1c(NC(=O)COC(=O)C2CCC2)sc(C)c1C | 1 | -4 | -2 | -16 | 21 | nt
CCCC(C)NC(=O)CSc1nc2ccc(C)cc2[nH]1 (stereo unspecified) | -2 | 9 | 1 | 15 | -6 | nt
Nc1c(C(=O)OCC2CCCO2)c2nc3ccccc3nc2n1C1CCCCC1 (stereo unspecified) | 0 | 67* | -14 | 8 | 38 | 13
COc1ccc(S(=O)(=O)C(C#N)c2nc3ccccc3nc2N2CCCCC2)cc1 (stereo unspecified) | 5 | 16 | -1 | 6 | 33 | nt
COc1ccc(CN(CCC(c2ccccc2)c2ccc(OC(C)C)cc2)C(=O)CCl)cc1OC (stereo unspecified) | 4 | 78* | 11 | 4 | 34 | 90* | GSTO1 recomb ABPP=90*
Cc1cccc(N2CCN(C(=O)c3c(-c4ccccc4Cl)noc3C)CC2)c1C | -2 | -5 | 3 | 7 | 25 | nt
S=C(NCCc1c[nH]c2ccccc12)NC1CCCCC1 | 1 | 51* | -5 | -9 | 9 | 5
Cc1ccc(C(=O)N2CCCCC2)cc1NC1=C(Cl)C(=O)N(Cc2ccccc2)C1=O | 1 | nt | 3 | 4 | 22 | nt
COC(=O)c1cc(-c2ccccc2OC)c(=O)n2c1CCC2 | 2 | nt | nt | 7 | nt | nt
Cc1cc(O)c(-c2cc(O)c(C)cc2O)cc1O | 87* | 82* | -1 | 18 | 3 | 8
CC(=O)N1CCc2cc(S(=O)(=O)NCCC(=O)N(C)C3CCCCC3)ccc21 | -1 | nt | nt | 9 | nt | nt
CC(=O)N1CCN(c2ccccc2NC(=O)c2ccco2)CC1 | -1 | 0 | 1 | 4 | 6 | nt
